Reference: ChEMBL document CHEMBL4513216, “Probing the Open Global Health Chemical Diversity Library for Multistage-Active Starting Points for Next-Generation Antimalarials” (ACS Infect Dis, 2020)

Test: Toxicity liver stage against HepG2, at 10uM
Assay type: cell-based
Set-up: test concentration 10 uM, cell line HepG2-A16-CD81EGFP
Conditions: human, HepG2-A16-CD81EGFP cells; read-out: INHIBITION
Method in brief: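 Uninfected HepG2-A16-CD81EGFP cells, 3 × 10^3 per well, 1536-well, plated on prespotted compound at 10 μM final, parasite-free screening media added to match infected plates; puromycin 10 μM positive, DMSO 0.5% negative; run in parallel with 48 h PbLuc assay at 37 °C, 5% CO2; viability by CellTiter-Glo luminescence, normalized to controls.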

| SMILES | cytotoxicity at 10 µM [%] |
| --- | --- |
| c1ccc2oc(C3CCN(Cc4ncon4)CC3)nc2c1 | 2.56 |
| COCC(=O)N[C@H]1C[C@@H](Cc2cc(CN3CCOCC3)on2)C1(C)C | 0.66 |
| COCCCNC(=O)N1CCN(C(=O)c2nsc3ccc(C)cc23)CC1 | 12.3 |
| Cc1cc(NC(=O)NCCCSc2nncn2C)no1 | 0.0537 |
| CCOc1nn(CC)cc1-c1nnc(SCC)n1C | 1.81 |
| COCCCNC(=O)c1cn(C(C)C)cc2c(=O)[nH]nc1-2 | -4.45 |
| Cc1cc(C(=O)N(CC(F)(F)F)C2CCOCC2)c(C)o1 | -0.541 |
| O=C(C1CCOCC1)N1CCC2(CCC(C(=O)N3CCCC3)O2)CC1 (stereo not given) | 6.41 |
| CCS(=O)(=O)N1CCCC2(CCCC(=O)N2C)C1 (stereo not given) | 8.86 |
| CC(=O)N1C[C@H]2CN(CC3CC3)C(=O)[C@H]2C1 | 6.32 |
| CN(C)C(=O)CN1CCC2(CC1)COC2 | 5.53 |
| O=C(N1CCCC1)N1CCC2(CC(=O)N(c3ccc4c(c3)OCO4)C2)C1 (stereo not given) | 9.79 |
| CN(C)C(=O)[C@@H]1CCO[C@@H]2CCN(c3ncccn3)C[C@H]21 | 6.65 |
| COc1ccc(C(=O)COc2coc(CN3CCSCC3)cc2=O)cc1 | 8.13 |
| CCc1c(C)n(CC(=O)OC)c2nc3ccccc3n2c1=O | 1.44 |
| CC1=Nc2c(c(=O)[nH]n2C2CCCC2)C(c2cccc(O)c2)S1 (stereo not given) | 4.8 |
| CC(C)n1[nH]c(=O)c2c1NC(=O)CC2c1cccnc1 (stereo not given) | -6.15 |
| CNc1nc2c(s1)C(c1c(Cl)cccc1Cl)CC(=O)N2 (stereo not given) | -10.4 |
| Cn1cc(N2CCC3(CCN(S(=O)(=O)C4CC4)C3)C2=O)cn1 (stereo not given) | -2.45 |
| CNC(=O)N1C[C@H]2CC[C@@]3(N=C(c4ccccc4)NC3=O)[C@H]2C1 | -9.84 |
| CC(C(=O)Nc1ccon1)n1ccc(C(F)(F)F)n1 (stereo not given) | 5.15 |
| Cc1ccccc1CNCc1cc(Cl)ccc1O | -5.9 |

| SMILES | cytotoxicity at 10 µM [%] |
| --- | --- |
| Cc1cc(C(F)(F)F)nn1CC(C)C(=O)Nc1cccnc1 (stereo not given) | 11.5 |
| O=C1CC(c2ccc3c(c2)OCO3)c2snc(C(=O)O)c2N1 (stereo not given) | 4.43 |
| COCc1nc(N(C)C)ncc1C(=O)Nc1ccn(C)n1 | -0.782 |
| CNC(=O)CCc1cc(C2CCCCN2C(C)C)nc(C)n1 (stereo not given) | -1.66 |
| CNc1ccc(C2CN(c3cc(C)ncn3)CCO2)nc1 (stereo not given) | 7.14 |
| Cc1ccccc1C(=O)N1CC[C@H](O)[C@@H](N2CCOCC2)CC1 | 5.32 |
| O=C(CCS(=O)(=O)C1CCCC1)N1CCCC(n2ccnc2)C1 (stereo not given) | -0.968 |
| O=S(=O)(CCc1ccccc1)Nc1cc(Cl)ccn1 | -4.81 |
| CS(=O)(=O)NCC1Cc2ccccc2O1 (stereo not given) | 2.01 |
| Cn1cc(C(=O)NCCc2ccc(OC3CCCC3)cc2)ccc1=O | -2.51 |
| COC(CNC(=O)c1ccc[nH]1)c1cccc(Cl)c1 (stereo not given) | -0.23 |
| Clc1ccc(C2(NCc3noc(C4CC4)n3)CCOCC2)cc1 | -3.1 |
| O=C(c1ccc2nncn2c1)N1CCCC1c1noc(C2CC2)n1 (stereo not given) | -7.11 |
| COc1cccc(C(=O)NS(=O)(=O)c2cncc(Br)c2)c1OC | 0.684 |
| Cc1cc(C)n(CC2CCCN2C(=O)c2ccc3[nH]cnc3c2)n1 (stereo not given) | 3.18 |
| CC(NCc1cccnc1)c1cc2c(cc1Br)OCCO2 (stereo not given) | 2.46 |
| O=C(C[S+]([O-])Cc1cccc(Cl)c1)NC1CCCC1 (stereo not given) | 0.808 |
| CC1(C)CN(CC(F)(F)F)CCN1CC(N)=O | 9.92 |
| CN(C(=O)c1ccc[nH]1)C1CC(=O)N(Cc2ccccc2)C1=O (stereo not given) | 8.02 |
| O=C(CNC(=O)N(Cc1ccoc1)C1CCCCC1)N1CCCC1 | -1.3 |
| Cc1cnn(C2CN(c3ncnc4[nH]ccc34)C2)c1 | 8 |
| Cc1cc(C2CCCN(CC(=O)N3CCc4ccccc43)C2)n[nH]1 (stereo not given) | 2.01 |

| SMILES | cytotoxicity at 10 µM [%] |
| --- | --- |
| O=C(c1occc1CN1C(=O)Cc2ccccc21)N1CCCCCC1 | 4.52 |
| Cc1nn(C)c(Cl)c1C1CCCN1c1ncnc2[nH]ccc12 (stereo not given) | 10.9 |
| COCC(O)CN(C)C(=O)c1cccc(-c2csc(C)n2)c1 (stereo not given) | -3.04 |
| Cc1ccc(NC(=O)N2CCCC(N(C)C)C2)c(Br)c1 (stereo not given) | -3.51 |
| c1nc(N2CCN(Cc3nnnn3C3CC3)CC2)c2sccc2n1 | 24.5 |
| CS(=O)(=O)c1ccc(NCCC2CCCO2)c(S(C)(=O)=O)c1 (stereo not given) | -4.27 |
| Cc1ccc(CNC(CN2CCN(C)CC2)c2ccccc2)cc1 (stereo not given) | 9.19 |
| Cc1ccc(NC(=O)NC(C)c2nc[nH]n2)cc1 (stereo not given) | -0.665 |
| CC(C)(C)N1CCCN(C(=O)c2csc(S(N)(=O)=O)c2)CC1 | 5.06 |
| N#CCCN(CCC#N)C(=O)CN1CCCC1Cc1cccc(F)c1 (stereo not given) | -10.5 |
| Cc1cnn(CCC(=O)N2CCOC(c3nc(C(C)(C)C)n[nH]3)C2)c1 (stereo not given) | 5.17 |
| Cc1ccc(C(=O)N(C)Cc2cc(Br)cs2)c(=O)[nH]1 | -0.782 |
| Cc1ccc(C(=O)N(C)Cc2cscn2)c(=O)[nH]1 | -7.69 |
| CCc1nnc2n1CCN(C(=O)c1ccc3[nH]cnc3c1)C2 | -19.1 |
| COC(=O)NCC(=O)N1CCCC(c2ncc[nH]2)C1 (stereo not given) | 2.42 |
| CC(C)[C@H]1CN(CC2CCC2)C[C@@H]1NC(=O)c1ccc(=O)[nH]c1 | -7.85 |
| CCN(CC)S(=O)(=O)N1CCCC(c2nccn2Cc2cccnc2)C1 (stereo not given) | 7.07 |
| Cc1ccc2oc(CN3CCn4nc(CCC(=O)O)cc4C3)c(C)c2c1 | -5.56 |
| C=C(C)CNC(=O)C1CCC(=O)N(C2CCCC2)C1 (stereo not given) | -3.4 |
| CC(C(=O)N1CCN(CCOc2ccccc2)CC1)n1cc(Cl)cn1 (stereo not given) | 10.4 |
| CC(C)c1cc(C(=O)NCCN2CCCCC2CO)on1 (stereo not given) | 2.07 |
| Cc1cccnc1[C@H](C)NC(=O)c1cccc(CC2CCNCC2)c1 | -5.22 |

| SMILES | cytotoxicity at 10 µM [%] |
| --- | --- |
| CC1(C)CC(CN2CCC3(CCC(=O)N(CCO)C3)CC2)CCO1 (stereo not given) | 18 |
| Cn1ncc2c(NCC3CCS(=O)(=O)C3)nc(C3CCCC3)nc21 (stereo not given) | -5.1 |
| COc1ccc(-n2cccn2)c(CN2CCOCC(CN(C)C)C2)c1 (stereo not given) | -14.6 |
| CCc1ccccc1C(=O)N1C[C@@H](CN2CCOCC2)[C@@H](CO)C1 | -0.125 |
| Cc1ccc(-c2ncc(C(=O)N3CCCN4CCC[C@H]4C3)c(O)n2)cc1 | -8.04 |
| CCOc1ccc(C(=O)CCC(=O)NCCc2nncn2CC)cc1C | -10.7 |
| O=C(O)C1(n2cccn2)CCN(c2nc(-c3ccccc3)no2)CC1 | 7.47 |
| O=C1O[C@@H]2CN(Cc3ccccn3)C[C@@H]2N1CCCc1ccc(F)cc1 | -0.687 |
| CCN(Cc1cnn(C)c1)C[C@H]1CC[C@@H](Cc2cccc(CN)c2)O1 | -0.189 |
| CCNC(=O)[C@@H]1C[C@@H](N)CN1C(=O)CCc1ccc(C)c(C)c1 | 2.72 |
| Cc1cc(C(F)(F)F)nc(CCNc2nc(C)nc3c2cnn3C)n1 | 4.79 |
| Cc1cc(-c2cncnc2)ccc1OCC(N)=O | 8.07 |
| Cc1ccccc1CSc1nc(N)cc(N2CCCC(O)C2)n1 (stereo not given) | -6.52 |
| COCc1nc2ncc3c(=O)n(-c4ccc(OC)cc4)ccc3n2n1 | 8.1 |
| Cc1c(CN2CCC(C(=O)O)(n3ccnc3)CC2)oc2ccccc12 | -4.86 |
| Cc1ccc(C)c(C(=O)N2CCC3(CCC(=O)N(CC(N)=O)C3)CC2)c1 | 17.7 |
| Cc1cncc(C(=O)N2CCCC(O)(CO)C2)c1 (stereo not given) | 2.09 |
| CC(C)CCN1CC2(CCCN(C(=O)c3cscn3)C2)CCC1=O (stereo not given) | -13.9 |
| CN(CCO)Cc1nnc(C2CCN(C(=O)C(C)(C)C)CC2)n1C | 22.6 |
| Cc1cccnc1CNCC1(O)CCCN(CC2CCCCC2)C1=O (stereo not given) | -2.37 |
| CCOc1cc(C)nc(N2CCN(C(=O)c3cscn3)CC2)n1 | -7.54 |
| CC(C)Cc1nc(CN2CCOC(Cn3cncn3)C2)no1 (stereo not given) | 2.07 |

| SMILES | cytotoxicity at 10 µM [%] |
| --- | --- |
| Cc1nc(CN(C)CC(c2cccs2)N2CCOCC2)no1 (stereo not given) | -2.15 |
| Cc1ccc(C(C)C(=O)N2CCCN(Cc3cscn3)CC2)cc1 (stereo not given) | -5.31 |
| CC(C)c1nc(C2CCCN(C(=O)CCn3ccccc3=O)C2)no1 (stereo not given) | -18.4 |
| CN(C)CC1CN(Cc2ccc(-n3cccn3)cc2)CCO1 (stereo not given) | 4.09 |
| CNC(=O)CCS(=O)(=O)Cc1cc(Cl)c2c(c1)OCCO2 | -4.89 |
| CCCNC(=O)C1CCN(Cc2csc(CC)n2)CC1 | -10.4 |
| Cc1csc(N2CCCN(C(=O)c3ccoc3C)CC2)n1 | -8.45 |
| Cc1ccc(OCCN2CCCC(c3cc(C(N)=O)[nH]n3)C2)cc1 (stereo not given) | -9.14 |
| Cc1cnn(CC2CN(CC(=O)Nc3ccnn3C(C)C)CCO2)c1 (stereo not given) | -8.06 |
| Cc1cnn(CC2CCCN2CC(=O)NC2CCOCC2)c1 (stereo not given) | -16 |
| COc1ccc(C)cc1C(C)NC(=O)NCCCn1cncn1 (stereo not given) | 2.62 |
| Cc1cc(C)c(CNC(=O)N2CCCC2C(N)=O)c(=O)[nH]1 (stereo not given) | -0.241 |
| Cc1noc(C)c1CNc1cc(N2CCCC2CO)ncn1 (stereo not given) | 1.42 |
| COc1ccc(OCCc2cc(C3CCN(CC(C)C)C3)n[nH]2)cc1 (stereo not given) | 1.97 |
| COCC1CN(Cc2cc(C)on2)Cc2cn(CC3CCCC3)nc21 (stereo not given) | 6.4 |
| O=C(c1ccncc1)N1CCN2C[C@H](Oc3cccc(F)c3)C[C@H]2C1 | 8.28 |
| O=C(Cc1ccccn1)N1CCC2(CC1)CN(CC1CC1)C(=O)CO2 | 7.43 |
| Cc1nc(N2CCCC2)nc2c1CCN(Cc1ccco1)CC2 | -6.52 |
| O=C(NCc1ccccc1)N1C[C@@H]2C[C@H](C(=O)N3CCCC3)[C@H](C1)O2 | 8.46 |
| CCc1ccc(NC(=O)N2C[C@@H]3C[C@H](C(=O)NC)[C@H](C2)O3)cc1 | 5.4 |
| Nc1ncccc1CN1C[C@H]2CC[C@@H](C1)N(CC1CC1)C2=O | -0.956 |
| O=c1c2c[nH]c(N3CCCC3)nc-2cn1CCc1ccc(Cl)cc1 | 11.9 |
